Experiments:
[1] = target: T1, Prostaglandin D2 receptor 2 (Homo sapiens, UniProt Q9Y5Y4); assay: Displacement of 3H-PGD2 from human CRTH2 receptor expressed in CHO cells; assay type: cell-based
T1 sequence (Q9Y5Y4 whole entry): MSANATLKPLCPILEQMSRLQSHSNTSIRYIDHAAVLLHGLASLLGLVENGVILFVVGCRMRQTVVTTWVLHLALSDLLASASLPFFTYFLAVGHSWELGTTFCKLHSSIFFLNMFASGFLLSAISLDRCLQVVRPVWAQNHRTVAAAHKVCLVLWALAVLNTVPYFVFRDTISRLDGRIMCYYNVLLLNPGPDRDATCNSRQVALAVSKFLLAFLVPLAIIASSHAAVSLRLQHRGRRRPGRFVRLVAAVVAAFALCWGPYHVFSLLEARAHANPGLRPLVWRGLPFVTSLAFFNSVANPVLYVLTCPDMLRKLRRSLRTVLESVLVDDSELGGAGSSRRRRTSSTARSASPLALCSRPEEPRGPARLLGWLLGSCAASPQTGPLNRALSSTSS
How it was run: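 Radioligand binding with ³H-PGD₂ on CHO cells stably transfected with human CRTH2. IC50 taken from full 10-point, half-log concentration–response curves, as means of at least two independent experiments.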

[2] = target: T1, Prostaglandin D2 receptor 2; assay: Antagonist activity at human CRTH2 receptor expressed in human KB8 cells assessed as inhibition of PGD2-induced increase in intracellular Ca2+ concentration; assay type: functional, cell-based
How it was run: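 Cells then washed and resuspended in HBSS with 10 mM HEPES pH 7.3 and 1 mM CaCl2 at 2 × 10⁵ cells/100 µl. PGD2-driven Ca²⁺ flux measured.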

[3] = target: T2, Prostaglandin D2 receptor (Homo sapiens, UniProt Q13258); assay: Inhibition of DP1 prostanoid receptor
T2 sequence (Q13258 whole entry): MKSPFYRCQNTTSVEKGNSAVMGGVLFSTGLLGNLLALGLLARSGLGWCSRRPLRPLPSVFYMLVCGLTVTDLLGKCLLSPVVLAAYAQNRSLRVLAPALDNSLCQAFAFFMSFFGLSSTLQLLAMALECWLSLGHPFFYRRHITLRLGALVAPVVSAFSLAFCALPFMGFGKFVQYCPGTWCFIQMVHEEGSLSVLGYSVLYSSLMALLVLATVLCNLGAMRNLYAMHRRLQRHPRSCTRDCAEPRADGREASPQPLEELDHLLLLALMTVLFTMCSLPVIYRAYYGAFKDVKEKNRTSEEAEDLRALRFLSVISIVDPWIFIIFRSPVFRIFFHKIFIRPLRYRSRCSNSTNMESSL
How it was run: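 DP1 binding assay run by a contract profiling service following the provider's procedures.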

[4] = target: Prostaglandin G/H synthase 1 (Homo sapiens, UniProt P23219); assay: Inhibition of COX-1
Prostaglandin G/H synthase 1, sequence (P23219 whole entry): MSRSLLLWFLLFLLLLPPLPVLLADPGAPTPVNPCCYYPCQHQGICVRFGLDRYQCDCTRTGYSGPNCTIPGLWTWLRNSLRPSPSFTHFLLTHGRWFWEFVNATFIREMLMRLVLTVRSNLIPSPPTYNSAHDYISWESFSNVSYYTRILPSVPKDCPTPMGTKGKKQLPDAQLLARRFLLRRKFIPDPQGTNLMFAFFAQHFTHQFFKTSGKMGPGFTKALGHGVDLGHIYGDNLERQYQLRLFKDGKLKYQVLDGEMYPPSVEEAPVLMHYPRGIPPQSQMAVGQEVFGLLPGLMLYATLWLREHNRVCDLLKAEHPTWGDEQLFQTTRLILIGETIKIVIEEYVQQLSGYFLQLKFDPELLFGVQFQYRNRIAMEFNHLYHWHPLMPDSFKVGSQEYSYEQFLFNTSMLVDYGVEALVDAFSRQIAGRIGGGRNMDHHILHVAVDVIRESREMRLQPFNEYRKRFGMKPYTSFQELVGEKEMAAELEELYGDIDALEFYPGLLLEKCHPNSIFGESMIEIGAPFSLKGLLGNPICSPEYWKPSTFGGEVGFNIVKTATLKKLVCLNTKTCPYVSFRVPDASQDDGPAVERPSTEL
How it was run: (§1)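 Enzyme inhibition assays for COX-1 and COX-2 run by a contract profiling service following the provider's procedures.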

[5] = target: T3, Prostaglandin G/H synthase 2 (Homo sapiens, UniProt P35354); assay: Inhibition of COX-2; how it was run: as §1
T3 sequence (P35354 whole entry): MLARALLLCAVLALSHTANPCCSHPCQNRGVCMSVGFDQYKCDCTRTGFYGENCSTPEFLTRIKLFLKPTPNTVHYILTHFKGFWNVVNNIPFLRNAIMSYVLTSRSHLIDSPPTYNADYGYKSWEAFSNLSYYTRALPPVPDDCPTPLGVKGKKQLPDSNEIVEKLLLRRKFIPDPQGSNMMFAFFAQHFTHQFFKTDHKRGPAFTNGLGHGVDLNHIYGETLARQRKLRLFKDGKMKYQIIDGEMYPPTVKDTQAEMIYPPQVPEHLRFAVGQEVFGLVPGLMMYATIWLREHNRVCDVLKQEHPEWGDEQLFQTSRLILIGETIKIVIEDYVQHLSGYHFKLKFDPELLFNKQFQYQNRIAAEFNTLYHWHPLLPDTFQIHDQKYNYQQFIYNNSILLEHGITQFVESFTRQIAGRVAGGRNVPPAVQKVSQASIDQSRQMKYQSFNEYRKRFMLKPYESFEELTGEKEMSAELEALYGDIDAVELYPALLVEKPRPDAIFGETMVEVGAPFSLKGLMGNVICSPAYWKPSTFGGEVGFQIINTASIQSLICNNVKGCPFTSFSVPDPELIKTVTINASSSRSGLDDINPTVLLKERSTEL

Row | Structure (SMILES) | IC50 [1] [nM] | further results
1 | O=C(O)Cc1cnc(C(=O)c2ccc(NC(=O)c3ncccn3)cc2)c2ccccc12 | 290 | IC50 [2]: 550 nM
2 | O=C(O)COc1cnc(C(=O)c2ccc(C(=O)NCCc3ccc(Cl)cc3)cc2)c2ccccc12 | 25 | 
3 | O=C(O)Cc1cnc(C(=O)c2ccc(NC(=O)c3ccncc3)cc2)c2ccccc12 | 83 | 
4 | CN(C(=O)c1ccc(Cl)c(Cl)c1)c1ccc(C(=O)c2ncc(CC(=O)O)c3ccccc23)cc1 | 210 | 
5 | O=C(O)Cc1cnc(C(=O)c2ccc(NC(=O)c3ccc(Cl)c(Cl)c3)cc2)c2ccccc12 | 19 | IC50 [3]: > 1000 nM; IC50 [4]: > 10 µM; IC50 [5]: > 10 µM
6 | O=C(O)Cc1cnc(C(=O)c2ccc(NC(=O)C3CCCCC3)cc2)c2ccccc12 | 14 | 
7 | O=C(O)Cc1cnc(C(=O)c2ccc(C(=O)NCCc3ccc(Cl)cc3)cc2)c2ccccc12 | 7.8 | 
8 | O=C(O)Cc1cnc(C(=O)c2ccc(OCc3ccc(Cl)c(Cl)c3)cc2)c2ccccc12 | 38 | IC50 [2]: 180 nM
9 | O=C(O)Cc1cnc(C(=O)c2ccc(NS(=O)(=O)c3ccc(Cl)c(Cl)c3)cc2)c2ccccc12 | 340 | 
10 | O=C(O)Cc1cnc(C(=O)c2ccc(NC(=O)c3ccccc3Cl)cc2)c2ccccc12 | 45 | 
11 | CC(C)(C(=O)O)c1cnc(C(=O)c2ccc(C(=O)NCCc3ccc(Cl)cc3)cc2)c2ccccc12 | 200 | 
12 | O=C(O)Cc1cnc(C(=O)c2ccc(C(=O)Nc3ccc(Cl)c(Cl)c3)cc2)c2ccccc12 | 10 | 
13 | O=C(O)Cc1cnc(C(=O)c2ccc(NC(=O)CCc3ccc(Cl)c(Cl)c3)cc2)c2ccccc12 | 13 | 
14 | O=C(O)Cc1cnc(C(=O)c2ccc(NC(=O)c3ccccc3)cc2)c2ccccc12 | 7.9 | IC50 [2]: 42 nM
15 | CC(=O)Nc1ccc(C(=O)c2ncc(CC(=O)O)c3ccccc23)cc1 | 330 | 

Stronger by IC50 [1], values ahead:

Row | IC50 [1] [nM] | Structure (SMILES) | further results
16 | 7.3 | COc1ccc(C(=O)Nc2ccc(C(=O)c3ncc(CC(=O)O)c4ccccc34)cc2)cc1 | 
17 | 6.1 | O=C(O)Cc1cnc(C(=O)c2ccc(NCc3ccc(Cl)c(Cl)c3)cc2)c2ccccc12 | 
18 | 4.9 | O=C(O)Cc1cnc(C(=O)c2ccc(NC(=O)c3ccc(C(F)(F)F)cc3)cc2)c2ccccc12 | IC50 [2]: 15 nM
19 | 4 | O=C(O)Cc1cnc(C(=O)c2ccc(NC(=O)/C=C/c3ccc(Cl)c(Cl)c3)cc2)c2ccccc12 | IC50 [2]: 17 nM
20 | 4 | O=C(O)Cc1cnc(C(=O)c2ccc(NC(=O)c3ccc4ccccc4c3)cc2)c2ccccc12 | 
21 | 3.4 | O=C(O)Cc1cnc(C(=O)c2ccc(NC(=O)c3ccc(Cl)cc3)cc2)c2ccccc12 | 
22 | 3.2 | O=C(O)Cc1cnc(C(=O)c2ccc(NC(=O)c3cccc(Cl)c3)cc2)c2ccccc12 | 
23 | 3.2 | O=C(O)Cc1cnc(C(=O)c2ccc(NC(=O)c3cc4ccccc4[nH]3)cc2)c2ccccc12 | 

Source: ChEMBL document CHEMBL2021917, “Isoquinoline derivatives as potent CRTH2 receptor antagonists: synthesis and SAR” (Bioorg Med Chem Lett, 2012)
